In ChEMBL document CHEMBL1137294, “Adenosine mimetics as inhibitors of NAD+-dependent histone deacetylases, from kinase to sirtuin inhibition” (J Med Chem, 2006):
Activity calls are given as the source filed them. No cut-off for these calls is given here.

What was measured:
[1] = target: T1, NAD-dependent protein deacetylase sirtuin-1 (Homo sapiens) (UniProt Q96EB6); experiment: Inhibition of human SIRT1 at 50 uM
T1 sequence (whole entry): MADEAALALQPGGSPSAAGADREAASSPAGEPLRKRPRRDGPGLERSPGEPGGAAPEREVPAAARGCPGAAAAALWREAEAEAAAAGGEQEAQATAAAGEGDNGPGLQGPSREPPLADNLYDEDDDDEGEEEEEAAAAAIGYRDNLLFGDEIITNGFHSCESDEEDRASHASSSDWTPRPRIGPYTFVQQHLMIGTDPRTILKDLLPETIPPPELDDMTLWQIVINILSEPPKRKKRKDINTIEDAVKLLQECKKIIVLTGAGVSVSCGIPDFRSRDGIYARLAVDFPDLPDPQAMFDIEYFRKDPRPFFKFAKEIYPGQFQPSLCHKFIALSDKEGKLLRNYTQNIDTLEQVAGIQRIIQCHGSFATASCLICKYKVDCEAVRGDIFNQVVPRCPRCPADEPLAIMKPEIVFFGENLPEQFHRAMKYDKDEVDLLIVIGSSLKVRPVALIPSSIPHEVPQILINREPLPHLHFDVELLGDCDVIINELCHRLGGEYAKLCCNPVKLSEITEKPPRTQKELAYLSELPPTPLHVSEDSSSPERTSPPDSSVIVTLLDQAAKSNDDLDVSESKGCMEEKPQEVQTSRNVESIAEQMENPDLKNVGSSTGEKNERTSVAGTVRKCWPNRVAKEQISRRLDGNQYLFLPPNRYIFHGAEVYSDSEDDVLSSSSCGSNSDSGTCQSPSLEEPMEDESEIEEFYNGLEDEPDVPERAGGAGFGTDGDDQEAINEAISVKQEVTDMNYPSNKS
Procedure, shortened: (§1)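 Homogeneous fluorescent deacetylase assay with recombinant SIRT1 or SIRT2 (SIRT2 full-length, N-terminal His6, expressed in E. coli BL21). Reaction held ZMAL substrate 10.5 µM and NAD+ 500 µM, run 4 h at 37 °C. Deacetylated product developed by tryptic digest; fluorescence read at ex 390/em 460 nm. Inhibition taken from remaining substrate versus no-inhibitor control. Run at least in duplicate, inhibitors added from DMSO stocks.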

[2] = target: T2, NAD-dependent protein deacetylase sirtuin-2 (Homo sapiens, UniProt Q8IXJ6); experiment: Inhibition of human recombinant SIRT2
T2 sequence (Q8IXJ6 whole entry): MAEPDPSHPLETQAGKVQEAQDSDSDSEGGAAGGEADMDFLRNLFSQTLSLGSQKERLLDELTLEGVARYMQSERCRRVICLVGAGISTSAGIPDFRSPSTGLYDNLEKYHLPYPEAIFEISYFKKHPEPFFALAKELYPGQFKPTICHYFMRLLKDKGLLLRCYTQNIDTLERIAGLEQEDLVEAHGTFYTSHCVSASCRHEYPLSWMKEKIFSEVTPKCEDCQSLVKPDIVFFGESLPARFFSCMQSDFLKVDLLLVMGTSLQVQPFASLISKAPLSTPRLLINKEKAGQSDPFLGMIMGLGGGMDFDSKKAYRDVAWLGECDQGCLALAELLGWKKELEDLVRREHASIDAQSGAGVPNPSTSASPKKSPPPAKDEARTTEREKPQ
Procedure, shortened: (§2)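 Homogeneous fluorescent deacetylase assay with recombinant SIRT1 or SIRT2 (SIRT2 full-length, N-terminal His6, expressed in E. coli BL21). Inhibition taken from remaining substrate versus no-inhibitor control. Run at least in duplicate, inhibitors added from DMSO stocks.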

[3] = target: T3, NAD-dependent protein deacetylase sirtuin-1 (Homo sapiens, UniProt Q96EB6); experiment: Inhibition of human SIRT1 by fluorescent deacetylase assay; procedure, shortened: as §1
T3 sequence (Q96EB6 whole entry): T1 sequence (whole entry)

[4] = target: T3, NAD-dependent protein deacetylase sirtuin-1; experiment: Inhibition of human SIRT1; procedure, shortened: as §2
[5] = target: T3, NAD-dependent protein deacetylase sirtuin-1; experiment: Inhibition of human SIRT1 by radioactive deacetylase assay
Procedure, shortened: (§3)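 Radioactive deacetylase assay with recombinant SIRT1 or SIRT2. Substrate was [3H]-acetylated histone H4 N-terminal peptide (residues 1-25). Released [3H]acetic acid quantified by scintillation counting.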

[6] = target: T2, NAD-dependent protein deacetylase sirtuin-2; experiment: Inhibition of human recombinant SIRT2 by fluorescent deacetylase assay; procedure, shortened: as §2
[7] = target: T2, NAD-dependent protein deacetylase sirtuin-2; experiment: Inhibition of human recombinant SIRT2 by radioactive deacetylase assay; procedure, shortened: as §3
[8] = target: T4, NAD-dependent protein deacetylase sirtuin-2 (Homo sapiens) (UniProt Q8IXJ6); experiment: Inhibition of human recombinant SIRT2 at 12.5 uM; procedure, shortened: as §2
T4 sequence (whole entry): T2 sequence (Q8IXJ6 whole entry)

[9] = target: T4, NAD-dependent protein deacetylase sirtuin-2 (Homo sapiens); experiment: Inhibition of SIRT2 in A549 cells assessed as ability to induce hyperacetylation of tubulin by Western blot analysis at 0.1 uM; format: cell-based
Procedure, shortened: (§4)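 A549 human lung carcinoma cells grown in DMEM with 10% FBS, penicillin-streptomycin and 2 mM L-glutamine. Plated 1 day before treatment, then exposed to compound for 6 h. Cells washed with PBS and lysed in buffer containing 400 nM TSA. Lysates run on 10% SDS-PAGE and western blotted for acetylated alpha-tubulin against total alpha-tubulin.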

[10] = target: T4, NAD-dependent protein deacetylase sirtuin-2 (Homo sapiens); experiment: Inhibition of human recombinant SIRT2 at 50 uM
Procedure, shortened: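 N-terminally His6-tagged full-length human SIRT2, expressed in E. coli BL21. Homogeneous fluorescent deacetylase assay with ZMAL substrate (10.5 µM) and NAD+ (500 µM), 4 h at 37 °C. Inhibitor was added from DMSO stock. After stopping, a tryptic digest developed the fluorophore (ex 390/em 460 nm). Inhibition was taken from remaining substrate versus an uninhibited control, run at least in duplicate.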

[11] = target: T4, NAD-dependent protein deacetylase sirtuin-2 (Homo sapiens); experiment: Inhibition of SIRT2 in A549 cells assessed as ability to induce hyperacetylation of tubulin by Western blot analysis; format: cell-based; procedure, shortened: as §4

O=C1NC(=O)C(c2c[nH]c3cccc(F)c23)=C1c1cn(CCOC(CCO)C2COC3(CCCCC3)O2)c2ccccc12 (stereo unspecified)
inhibition [1]: 71.9%
IC50 [2]: 2.5 µM

CN1C(=O)C(c2cn(Cc3ccccc3)c3ccccc23)=C(c2cn(Cc3ccccc3)c3ccccc23)C1=O
IC50 [2]: 78.3 µM

O=C1NC(=O)C(c2cn(CCOC(CCO)C3COC4(CCCCC4)O3)c3ccccc23)=C1c1c[nH]c2ccccc12 (stereo unspecified)
inhibition [1]: 77.5%
IC50 [2]: 2.8 µM

CN(C)CCCn1cc(C2=C(c3c[nH]c4ccccc34)C(=O)NC2=O)c2ccccc21 [GF-109203]
IC50 [3]: > 50 µM
IC50 [4]: > 50 µM
IC50 [2]: 7.3 µM
IC50 [5]: 23 µM
IC50 [6]: 7.3 µM
IC50 [7]: 11.7 µM
inhibition [8]: > 60%

Oc1cc(O)cc(/C=C/c2ccc(O)c(O)c2)c1
inhibition [8]: > 60%

CN1CCCC1CCn1cc(C2=C(c3c[nH]c4ccccc34)C(=O)NC2=O)c2ccccc21 (stereo unspecified)
inhibition [1]: 58.2%
IC50 [2]: 8.3 µM

O=C1NC(=O)C(c2c[nH]c3cccc(F)c23)=C1c1cn(CCOC(CCO)C(O)CO)c2ccccc12 (stereo unspecified)
inhibition [1]: 29.9%
IC50 [2]: 9.5 µM

CC(/C=C/C(=O)NO)=C\[C@@H](C)C(=O)c1ccc(N(C)C)cc1
Activity [9]: Active

O=C1Cc2c([nH]c3ccc(Br)cc23)-c2ccccc2N1 [KENPAULLONE]
IC50 [2]: > 100 µM

COCc1cc(-c2c(COC)cc(O)c(O)c2O)c(O)c(O)c1O
inhibition [8]: > 60%

C=CC(=O)c1ccc2ccccc2c1
inhibition [8]: > 60%

CN[C@@H]1C[C@H]2O[C@@](C)([C@@H]1OC)n1c3ccccc3c3c4c(c5c6ccccc6n2c5c31)C(=O)NC4
Activity [10]: inactive

CN1C(=O)C(c2cn(CCCCCCCO)c3ccccc23)=C(c2cn(CCCCCCCO)c3ccccc23)C1=O
IC50 [2]: > 100 µM

NC(=O)c1cccnc1
inhibition [1]: 10.6%

CN1C(=O)C(c2c[nH]c3ccccc23)=C(c2c[nH]c3ccccc23)C1=O
IC50 [3]: > 50 µM
IC50 [4]: > 50 µM
IC50 [2]: 33 µM
IC50 [5]: 15.7 µM
IC50 [6]: 33 µM
IC50 [7]: 24.1 µM

COC(=O)/C=C/c1cc(O)ccc1O
inhibition [8]: > 60%

O=C1C(c2c[nH]c3ccccc23)=C(c2c[nH]c3ccccc23)C(=O)N1Cc1ccccc1
IC50 [2]: 40 µM

Cn1c2ccccc2c2c3c(c4c5ccccc5n(CCC#N)c4c21)CNC3=O [GO-6976]
IC50 [2]: > 100 µM

O=Nc1c(-c2c(O)[nH]c3ccccc23)[nH]c2ccccc12
inhibition [8]: > 60%

O=C1Nc2ccc(I)cc2C1=Cc1cc(Br)c(O)c(Br)c1
inhibition [8]: > 60%

O=C1NC(=O)C2=C1c1cn(c3ccccc13)CC[C@@H](C1COC3(CCCCC3)O1)OCCn1cc2c2c(F)cccc21 (stereo partly specified)
inhibition [1]: 55.7%
IC50 [2]: 20.8 µM

CCCCCCCn1cc(C2=C(c3cn(CCCCCCC)c4ccccc34)C(=O)N(C)C2=O)c2ccccc21
IC50 [2]: > 100 µM

O=C1NC(=O)C(c2c[nH]c3ccccc23)=C1c1c[nH]c2ccccc12 [RO-316233]
inhibition [1]: 52.7%
IC50 [2]: 4.7 µM

CC(=O)c1c(O)c(C)c(O)c(Cc2c(O)c3c(c(C(=O)/C=C/c4ccccc4)c2O)OC(C)(C)C=C3)c1O
inhibition [8]: > 60%

O=C1NC(=O)C2=C1c1cn(c3ccccc13)CCOC(C(O)CO)CCn1cc2c2c(F)cccc21 (stereo unspecified)
Activity [1]: inactive
IC50 [2]: > 50 µM

O=C1Cc2c([nH]c3ccccc23)-c2ccccc2N1 [PAULLONE]
IC50 [3]: 50 µM
inhibition [1]: 49.4%
IC50 [5]: 8 µM
Activity [11]: Active

CN(C)C[C@H]1OCCn2cc(c3ccccc32)C2=C(C(=O)NC2=O)c2cn(c3cccc(F)c23)C[C@H]1F
Activity [1]: inactive
IC50 [2]: > 50 µM

O=C(O)c1cc(NCc2cc(O)ccc2O)ccc1O
inhibition [8]: > 60%

ONC1=Nc2ccccc2-c2[nH]c3ccc(Br)cc3c2C1
inhibition [10]: 43.1%
